Source: PubChem BioAssay AID624018 (Broad Institute, 2012)
Active and inactive are the calls of the source.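 The calls were made as follows: active = fitted curve reaches a 35% signal drop at a concentration no higher than twice the top valid dose, in duplicate at both wavelengths; inactive = the rest, including activity in the opposite direction.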

How the values were obtained:
[1] = P. aeruginosa growth delay under iron chelation, dose response, absorbance 405 nm, dry powder (AID 624018); settings: P. aeruginosa growth with EDDHA, absorbance 405 nm, 24-30 h
Outline: (§1)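 Signal: 405 nm absorbance for pyoverdine | Material: Pseudomonas aeruginosa strain ATCC 15692, whole bacterial cells | Buffer or medium: Succinate M9, pH 7.0, 2 µM EDDHA | Times: Bacterial growth with compound for 24-30 h at 37 °C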

[2] = system: P. aeruginosa growth with EDDHA, absorbance 405 nm, 24-30 h; experiment: as above
Outline: as §1

Row | Compound | activity change, negative = inhibition ([1]; at 50 µM (top of the series)) | also measured
1 | N#CC(c1ccc(C(F)(F)F)c(Cl)n1)c1ccccc1OC(F)(F)F (stereo unspecified) | -8.72% (inactive) | –
2 | N#Cc1ccc(C(C#N)c2ccc(Cl)cc2)nc1 (stereo unspecified) | -10.4% (inactive) | –
3 | N#CC(c1ccc(Cl)cc1Cl)c1ncccc1Cl (stereo unspecified) | 2.07% (inactive) | –
4 | CCCCC(C#N)c1ccc(Cl)cc1 (stereo unspecified) | -4.2% (inactive) | –
5 | CCCCC(C#N)c1ccc(C(F)(F)F)cc1 (stereo unspecified) | -6.7% (inactive) | –
6 | CCCCC(C#N)c1ccccc1OC(F)(F)F (stereo unspecified) | -4.38% (inactive) | –
7 | N#Cc1cccc(C(C#N)c2ccc(Cl)cc2Cl)n1 (stereo unspecified) | -3.73% (inactive) | –
8 | N#CC(CC1CC1)c1ccc(Cl)cc1 (stereo unspecified) | -14.4% (inactive) | –
9 | N#CC(c1ccc(F)cc1)c1cccc(C(F)(F)F)n1 (stereo unspecified) | – | AC35 [2]: 37.6 µM
10 | CCCCC(C#N)c1ccc(Cl)cc1Cl (stereo unspecified) | -10.8% (inactive) | –
11 | N#Cc1ccc(C(C#N)c2ccc(Cl)cc2Cl)nc1 (stereo unspecified) | 1.04% (inactive) | –
12 | CCCC(C#N)c1ccc(Cl)cc1 (stereo unspecified) | -12.6% (inactive) | –
13 | N#CC(c1cccc(Cl)n1)c1ccc(Cl)cc1Cl (stereo unspecified) | -22.8% (inactive) | –
14 | N#CC(c1ccc(Cl)cc1)c1ncccc1Cl (stereo unspecified) | – | AC35 [2]: 12.6 µM
15 | Cc1ccc(C(C#N)c2ccccc2OC(F)(F)F)nc1C#N (stereo unspecified) | – | activity change, negative = inhibition ([1]; at 16 µM (top of the series)): -20.9% (inactive)
16 | CCCCC(C#N)c1ccc(F)cc1 (stereo unspecified) | -10.3% (inactive) | –
17 | N#CC(c1ccc(Cl)cc1)c1ccc(C(F)(F)F)c(Cl)n1 (stereo unspecified) | 11.9% (inactive) | –
18 | N#CC(c1ccc(C(F)(F)F)c(Cl)n1)c1ccc(Cl)cc1Cl (stereo unspecified) | 4.93% (inactive) | –

Row | Compound | activity change, negative = inhibition ([1]; at 50 µM (top of the series)) | also measured
19 | N#CC(c1ccc(C(F)(F)F)cc1)c1cccc(C(F)(F)F)n1 (stereo unspecified) | -4.57% (inactive) | –
20 | N#Cc1cccc(C(C#N)c2ccc(Cl)cc2F)n1 (stereo unspecified) | -14.6% (inactive) | –
21 | N#CC(c1ccc(Cl)cc1)c1ccc(C(F)(F)F)cn1 (stereo unspecified) | 4.01% (inactive) | –
22 | Cc1ccc(C(C#N)c2ccc(Cl)cc2)nc1C#N (stereo unspecified) | -4.08% (inactive) | –
23 | N#CC(c1ccc(C(F)(F)F)cc1)c1cccc(Cl)n1 (stereo unspecified) | -8.88% (inactive) | –
24 | N#CC(c1cccc(C(F)(F)F)n1)c1ccccc1OC(F)(F)F (stereo unspecified) | -7.42% (inactive) | –
25 | Cc1cccc(C(C#N)c2ccc(Cl)cc2)n1 (stereo unspecified) | -2.34% (inactive) | –
26 | CC(C#N)(c1ccc(Cl)cc1)c1ccc(C(F)(F)F)cn1 (stereo unspecified) | -3.75% (inactive) | –
27 | N#CC(c1ccc(F)cc1)c1ccc(C(F)(F)F)c(Cl)n1 (stereo unspecified) | -5.95% (inactive) | –
28 | N#CC(c1cccc(Cl)n1)c1ccccc1OC(F)(F)F (stereo unspecified) | -14.6% (inactive) | –
29 | N#Cc1cccc(C(C#N)c2ccccc2OC(F)(F)F)n1 (stereo unspecified) | -10.3% (inactive) | –
30 | N#CC(c1ccc(Cl)cc1)c1cccc(C(F)(F)F)n1 (stereo unspecified) | – | AC35 [2]: 19.5 µM
31 | Cc1ccc(C(C#N)c2ccc(F)cc2)nc1C#N (stereo unspecified) | -6.49% (inactive) | –
32 | Cc1ccc(C(C#N)c2ccc(Cl)cc2)nc1 (stereo unspecified) | -8.79% (inactive) | –
33 | N#Cc1cccc(C(C#N)c2ccc(Cl)cc2)n1 (stereo unspecified) | -11.9% (inactive) | –
34 | N#CC(c1ccc(C(F)(F)F)cc1)c1ccc(C(F)(F)F)c(Cl)n1 (stereo unspecified) | -6.74% (inactive) | –
35 | CCCCC(C#N)c1ccc(Cl)cc1F (stereo unspecified) | -1.21% (inactive) | –
36 | N#CC(c1cccc(C(F)(F)F)n1)c1ccc(Cl)cc1F (stereo unspecified) | – | AC35 [2]: 22.7 µM
